Measurements from different studies.
Protocols differ between the studies behind these lines.
PLA2G5: Phospholipase A2 group V (PLA2G5, Homo sapiens, UniProt P39877)
NTRK3: NT-3 growth factor receptor (NTRK3, Homo sapiens, UniProt Q16288)
MDH2: Malate dehydrogenase, mitochondrial (MDH2, Sus scrofa, UniProt P00346)
CDK9 with cyclin T1: Cyclin-dependent kinase 9, with cyclin T1 (CDK9, Homo sapiens, UniProt P50750)
AKT1: RAC-alpha serine/threonine-protein kinase (AKT1, Homo sapiens, UniProt P31749)
CXCR4: C-X-C chemokine receptor type 4 (CXCR4, Homo sapiens, UniProt P61073)
CYP2C9: Cytochrome P450 2C9 (CYP2C9, Homo sapiens, UniProt P11712)

target | effect on | mode | method | setting | IC50 | SMILES
PLA2G5 | enzyme activity | inhibitor | Ellman | – | 43.9 µM | CC(=O)c1cccc(/N=N/c2cc(/C=C/C(=O)O)ccc2O)c1
Tubulin beta-5 chain (TUBB, Homo sapiens, UniProt P07437) | tubulin polymerisation | inhibitor | ELISA | – | 2.32 µM | COc1cc(/C=C/C(=O)c2ccc(NC(=O)c3ccccc3CN3C(=O)c4ccccc4C3=O)cc2)cc(OC)c1OC
NTRK3 | enzyme activity | inhibitor | – | – | 0.19 µM | CCn1ncc2c1-c1cnc(N)c(c1)O[C@H](C)c1cc(F)ccc1-c1nn(C)nc1C2
MDH2 | enzyme activity | inhibitor | – | – | > 62.5 µM | O=S(=O)(Nc1ccc(-c2nc3cc(NS(=O)(=O)c4ccc(Cl)s4)ccc3o2)cc1)c1ccc(Cl)c(C(F)(F)F)c1
Geranylgeranyl pyrophosphate synthase (GGPS1, Homo sapiens, UniProt O95749) | enzyme activity | inhibitor | – | – | 10 µM | CC(C)=CCC/C(C)=C/Cc1ccc[n+](CC(P(=O)([O-])O)P(=O)(O)O)c1 (stereo not drawn)
CDK9 with cyclin T1 | enzyme activity | inhibitor | ADP detection | – | > 100 µM | COc1c(C(=O)/C=C(\O)c2ccccc2)ccc2occc12
MDH2 | enzyme activity | inhibitor | – | – | > 62.5 µM | O=S(=O)(Nc1ccc(-c2nc3cc(NS(=O)(=O)c4ccc(F)cc4)ccc3o2)cc1)c1ccc(F)cc1
Cyclin-dependent kinase 1, with cyclin B (CDK1, Homo sapiens, UniProt P06493) | enzyme activity | inhibitor | – | – | > 200 µM | O=C(O)c1cccc(SCc2cccc(Nc3ncc4c(-c5ccc(N6CCOCC6)cc5)[nH]nc4n3)c2)c1
DNA dC->dU-editing enzyme APOBEC-3A (Homo sapiens, UniProt P31941) | enzyme activity | inhibitor | – | – | > 100 µM | Nn1cnnc1O
Ephrin type-A receptor 2 (EPHA2, Homo sapiens, UniProt P29317) | enzyme activity | inhibitor | ADP detection | – | 0.578 µM | CCN1CCN(Cc2ccc(NC(=O)c3ccc(C)c(NC(=O)c4cncc(I)c4)c3)cc2C(F)(F)F)CC1
CDK9 with cyclin T1 | enzyme activity | inhibitor | FRET | – | 0.165 µM | C=CC(=O)Nc1ccc(N2CCC[C@@H](Nc3ncc(Cl)c(-c4c[nH]c5ccccc45)n3)C2)cc1C
Dipeptidyl peptidase 4 (DPP4, Homo sapiens, UniProt P27487) | enzyme activity | inhibitor | fluorescence | – | 59.3 µM | CC(=O)NS(=O)(=O)c1ccc(NC(=O)C=CC(=O)O)cc1
MDH2 | enzyme activity | inhibitor | – | – | > 62.5 µM | Nc1ccc(S(=O)(=O)Nc2ccc(-c3nc4cc(NS(=O)(=O)c5ccc(N)cc5)ccc4o3)cc2)cc1
AKT1 | enzyme activity | inhibitor | – | – | > 0.5 µM | COc1ccc2c(Oc3ccc4c(C(=O)Nc5ccccc5N)cccc4c3)ccnc2c1
CXCR4 | β-arrestin recruitment | antagonist | – | – | 50 µM | CCS(=O)(=O)c1ncc(N(Cc2ccccc2)Cc2ccco2)c(C(=O)Nc2ccccc2F)n1
MDH2 | enzyme activity | inhibitor | – | – | > 62.5 µM | Cc1ccc(S(=O)(=O)Nc2ccc(-c3nc4ccc(NS(=O)(=O)c5ccc(C)cc5)cc4[nH]3)cc2)cc1
PLA2G5 | enzyme activity | inhibitor | Ellman | – | 55.1 µM | O=C(O)/C=C/c1ccc(O)cc1
AKT1 | cell-free assay | – | – | – | > 10 µM | CC(C)(C)n1nc(-c2cnc3cc(OC4CC4)ccc3c2)c(C(N)=O)c1N
CXCR4 | β-arrestin recruitment | antagonist | – | – | 40 µM | CS(=O)(=O)c1ncc(N(Cc2ccccc2)Cc2ccco2)c(C(=O)Nc2ccccc2Cl)n1
Proto-oncogene tyrosine-protein kinase Src (SRC, Homo sapiens, UniProt P12931) | enzyme activity | inhibitor | – | – | > 20 µM | Nc1ncnc2c1c(Cc1cccc3ccccc13)nn2CC1CCNCC1
CXCR4 | β-arrestin recruitment | – | – | – | 200 µM | c1ccc(-n2cc(CCN(Cc3nc(C4CC4)no3)Cc3nc(C4CC4)no3)cn2)cc1

target | effect on | mode | method | setting | IC50 | SMILES
Activin receptor type-1 (ACVR1, Homo sapiens, UniProt Q04771) | enzyme activity | inhibitor | – | lysate | > 10 µM | NCc1ccc(Nc2ncc(F)c(Nc3ccccc3)n2)cc1
MDH2 | enzyme activity | inhibitor | – | – | > 62.5 µM | COc1ccc(S(=O)(=O)Nc2ccc3oc(-c4ccc(NC(=O)c5ccc(Cl)s5)cc4)nc3c2)cc1
CYP2C9 | enzyme activity | inhibitor | luciferase | – | 11 µM | Nc1nc(N)c2nc(CNc3cccc4ccccc34)cnc2n1
Tyrosine-protein kinase Mer (MERTK, Homo sapiens, UniProt Q12866) | enzyme activity | inhibitor | TR-FRET | – | 0.003 µM | CNC(=O)c1cc2c(Oc3ccc(NC(=O)C4(C(=O)Nc5ccc(F)cc5)CC4)cc3)ccnc2cc1OC
CXCR4 | β-arrestin recruitment | – | – | – | 200 µM | Cc1noc(C)c1CN(C(=O)CCc1nc(Cc2ccccc2)no1)c1ccccc1
PLA2G5 | enzyme activity | inhibitor | Ellman | – | 8.47 µM | CC(=O)c1cccc(N=Nc2c(C(=O)O)cc(O)c(O)c2O)c1
CXCR4 | ligand displacement | – | radioligand | – | 0.0248 µM | CC(C)NCCCC[C@H](NC(=O)[C@H]1CCC(=O)N[C@@H](Cc2ccccc2)C(=O)N[C@@H](Cc2ccc(O)cc2)C(=O)N[C@@H](CCCCNC(C)C)C(=O)N[C@H](CCCNC(=N)N)C(=O)N[C@@H](Cc2ccc3ccccc3c2)C(=O)NCC(=O)N1)C(N)=O
CYP2C9 | enzyme activity | inhibitor | luciferase | – | 0.316 µM | COC(=O)C1CCN(C(=O)c2ccc(N(Cc3ccccc3)Cc3cnc4nc(N)nc(N)c4n3)cc2)CC1
NTRK3 | enzyme activity | inhibitor | – | – | 0.0007 µM | Cc1cnc(-c2ccc(-c3ccc(NC(=O)Nc4c(F)cc(F)cc4F)cc3F)c3c2C(=O)NC3)[nH]1
MDH2 | enzyme activity | inhibitor | – | – | > 62.5 µM | COc1c(Br)cccc1C(=O)Nc1ccc(Sc2nc3ccccc3s2)cc1
PLA2G5 | enzyme activity | inhibitor | Ellman | – | 7.15 µM | CC(=O)c1ccc(N=Nc2c(C(=O)O)cc(O)c(O)c2O)cc1
CDK9 with cyclin T1 | enzyme activity | inhibitor | ADP detection | – | > 100 µM | O=c1cc(-c2ccccc2)oc2c1ccc1ccccc12
Mitogen-activated protein kinase 3 (MAPK3, Homo sapiens, UniProt P27361) | enzyme activity | inhibitor | radiometric | – | 0.0042 µM | O=C(Nc1ccc2[nH]nc(-c3ccncc3)c2c1)[C@@H]1CCN(CC(=O)N2CCN(c3ccc(-c4ncccn4)cc3)CC2)C1
CXCR4 | calcium signal | antagonist | – | – | 38.3 µM | OCc1cc(C(O)CNCCCCCCOCCCCc2ccccc2)ccc1O (stereo not drawn)
Calcium/calmodulin-dependent protein kinase kinase 2 (CAMKK2, Homo sapiens, UniProt Q96RR4) | cell-free assay | – | – | – | > 10 µM | CC(C)(C)n1nc(-c2ccc3nc(OC4CC4)ccc3c2)c(C(N)=O)c1N
MDH2 | enzyme activity | inhibitor | – | – | > 62.5 µM | O=S(=O)(Nc1ccc(-c2nc3cc(NS(=O)(=O)c4cccc(C(F)(F)F)c4)ccc3o2)cc1)c1cccc(C(F)(F)F)c1
CYP2C9 | enzyme activity | inhibitor | – | – | 0.7 µM | COc1ccc2cc3[n+](cc2c1OC)CCc1cc2c(cc1-3)OCO2
CXCR4 | β-arrestin recruitment | – | – | – | 398 µM | CCN(CC)CCOCCN(Cc1ccccc1)Cc1nc(Cc2ccccc2)no1
Prothrombin (Rattus norvegicus, UniProt P18292) | enzyme activity | inhibitor | – | – | 163 µM | CC1=C(/C=C/C(C)=C/C=C/C(C)=C/C(=O)O)C(C)(C)CCC1
MDH2 | enzyme activity | inhibitor | – | – | > 62.5 µM | O=S(=O)(Nc1ccc(-c2nc3cc(NS(=O)(=O)c4ccccc4Cl)ccc3o2)cc1)c1ccccc1Cl
CXCR4 | β-arrestin recruitment | antagonist | – | – | 13 µM | CCS(=O)(=O)c1ncc(N(Cc2ccco2)Cc2ccco2)c(C(=O)Nc2c(C)cccc2C)n1
